Measured values as given in ChEMBL document CHEMBL1123156 (J Med Chem, 1986).

What was measured:
[1] = molecular target: T1, Cholesterol side-chain cleavage enzyme, mitochondrial (cytochrome P450scc) (Bos taurus, UniProt P00189); assay: Inhibition of Bovine adrenal cholesterol side chain cleavage cytochrome P450 at 50 ug/mL; settings: cattle
T1 sequence (P00189 whole entry): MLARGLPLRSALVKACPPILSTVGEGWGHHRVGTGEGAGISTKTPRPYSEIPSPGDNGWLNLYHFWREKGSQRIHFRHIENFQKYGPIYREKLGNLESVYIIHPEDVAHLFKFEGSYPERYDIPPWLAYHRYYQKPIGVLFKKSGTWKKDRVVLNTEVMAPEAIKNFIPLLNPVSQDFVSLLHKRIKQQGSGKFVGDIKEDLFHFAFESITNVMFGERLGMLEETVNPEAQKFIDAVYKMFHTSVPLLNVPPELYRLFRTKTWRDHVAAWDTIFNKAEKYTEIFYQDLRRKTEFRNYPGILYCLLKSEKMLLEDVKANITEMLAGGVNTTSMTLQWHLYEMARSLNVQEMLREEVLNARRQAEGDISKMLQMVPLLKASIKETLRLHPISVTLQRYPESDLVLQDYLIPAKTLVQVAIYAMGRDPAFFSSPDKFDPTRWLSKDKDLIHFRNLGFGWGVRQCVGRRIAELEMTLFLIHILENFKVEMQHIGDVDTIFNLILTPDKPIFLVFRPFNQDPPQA
Summary of the method: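 Bovine adrenal CSCC enzyme (cholesterol to pregnenolone) preparation. Inhibitor at 50 μg/mL, the highest concentration tested. Result is percent inhibition relative to uninhibited control, as the mean of two determinations (variability <10%).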

Aromatase [2] = molecular target: T2, Aromatase (Homo sapiens, UniProt P11511); assay: Inhibition of Cytochrome P450 19A1 at 20 ug/mL
T2 sequence (P11511 whole entry): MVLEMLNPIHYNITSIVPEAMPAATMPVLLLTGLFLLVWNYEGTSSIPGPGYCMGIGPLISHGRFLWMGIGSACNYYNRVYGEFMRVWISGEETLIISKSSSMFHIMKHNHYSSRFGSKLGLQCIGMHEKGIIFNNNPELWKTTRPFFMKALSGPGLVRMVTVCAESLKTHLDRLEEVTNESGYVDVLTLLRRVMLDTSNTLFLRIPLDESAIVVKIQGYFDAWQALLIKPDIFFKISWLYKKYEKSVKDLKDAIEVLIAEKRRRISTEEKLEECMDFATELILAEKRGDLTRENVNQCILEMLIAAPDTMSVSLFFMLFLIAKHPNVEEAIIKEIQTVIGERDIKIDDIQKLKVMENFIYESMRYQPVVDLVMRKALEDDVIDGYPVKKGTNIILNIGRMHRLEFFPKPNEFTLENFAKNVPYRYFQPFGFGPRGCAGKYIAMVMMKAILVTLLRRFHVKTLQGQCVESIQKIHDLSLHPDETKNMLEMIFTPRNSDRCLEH
Summary of the method: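 Human placental aromatase preparation. Inhibitor at 20 μg/mL. Result is percent inhibition of androgen aromatization relative to control.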

Aromatase [3] = molecular target: T2, Aromatase
Aromatase [4] = molecular target: T2, Aromatase; remark: listed apart in the source
Aromatase [5] = molecular target: T2, Aromatase; remark: listed apart in the source

Compound	inhibition at 50 ug/mL [1]	inhibition at 20 µg/mL (Aromatase [2])	IC50 (Aromatase [3])	IC50 (Aromatase [4])	Ki (Aromatase [5])
NC(=O)CCc1ccc(N)cc1	19%	38%	–	–	–
CN1C(=O)CC(c2ccc(N)cc2)C1=O (stereo not given)	30%	–	10 µM	16.6 µM	1.75 µM
NC(=O)CCc1ccc([N+](=O)[O-])cc1	28%	8%	–	–	–
Nc1ccc(C2CC(=O)NC2=O)cc1 (stereo not given)	30%	–	10.2 µM	20 µM	–
CCC1(c2ccc(N)cc2)CC(=O)N(C)C1=O (stereo not given)	0%	–	–	–	–
CCC1(c2ccc(N)cc2)CCC(=O)NC1=O (stereo not given) [AMINOGLUTETHIMIDE]	83%	–	–	–	–
CN1C(=O)CC(C)(c2ccc(N)cc2)C1=O (stereo not given)	30%	–	10 µM	15.7 µM	1.75 µM
CCC1(c2ccc(N)cc2)CC(=O)NC1=O (stereo not given)	38%	–	8.4 µM	13.5 µM	1 µM
CC1(c2ccc(N)cc2)CC(=O)NC1=O (stereo not given)	0%	–	10 µM	12.5 µM	0.8 µM
